Screening results: PubChem BioAssay, several laboratories
Compounds with a hit are over-represented: about 0.55% of the library has one in this group of screens.
HSV replic up: HSV replication enhancement | HSV replication augmentation in cells, fold increase | maximum fold increase | 220,000 compounds, 0.005% hits; in the data active means maximum fold increase above about 1.5; tested in PC3 cells
p97 inhibitor: inhibitors of human p97 ATPase | 220,000 compounds, 0.42% hits | P55072 | recombinant p97 ATPase, Kinase-Glo ATP luminescence, 3 h | inhibition, % at 8 µM | AID 1481; in the data active means inhibition above about 15%;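 further: 0% = DMSO vehicle and 100% = wells lacking enzyme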
Target sequence (P55072 whole entry, looked up): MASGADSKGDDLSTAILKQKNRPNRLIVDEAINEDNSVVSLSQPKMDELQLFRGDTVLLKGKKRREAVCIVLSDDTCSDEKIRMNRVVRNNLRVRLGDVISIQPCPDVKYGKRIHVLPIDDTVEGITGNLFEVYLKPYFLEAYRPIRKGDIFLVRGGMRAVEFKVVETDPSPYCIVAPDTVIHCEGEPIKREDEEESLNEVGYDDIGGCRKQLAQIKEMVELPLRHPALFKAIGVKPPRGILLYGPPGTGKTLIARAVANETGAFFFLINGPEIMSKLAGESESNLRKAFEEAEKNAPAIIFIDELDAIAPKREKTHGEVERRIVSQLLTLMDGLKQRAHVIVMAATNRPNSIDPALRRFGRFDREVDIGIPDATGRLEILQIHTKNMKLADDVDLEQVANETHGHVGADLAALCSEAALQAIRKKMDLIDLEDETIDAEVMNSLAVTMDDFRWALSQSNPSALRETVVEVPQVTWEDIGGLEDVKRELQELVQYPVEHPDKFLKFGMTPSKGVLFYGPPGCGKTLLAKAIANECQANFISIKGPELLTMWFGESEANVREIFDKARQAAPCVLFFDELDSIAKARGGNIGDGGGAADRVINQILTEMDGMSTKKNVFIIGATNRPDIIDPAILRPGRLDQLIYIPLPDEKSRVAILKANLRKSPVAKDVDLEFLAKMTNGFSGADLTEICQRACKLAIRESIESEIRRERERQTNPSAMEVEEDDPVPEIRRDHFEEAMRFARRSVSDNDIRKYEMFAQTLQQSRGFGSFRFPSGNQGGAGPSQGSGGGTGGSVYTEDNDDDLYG
ABCG2 block: human ABCG2 inhibition, ABCB1 as counter-screen; Q9UNQ0; 190,000 compounds, 0.1% hits; IgMXP3 cells, JC-1 efflux, flow cytometry; inhibition, % at 6.6 µM; AID 1325;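 active means inhibition above 80%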;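 further: 0% = DMSO and 100% = nicardipine control wells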
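Read-out basis: Efflux inhibition in percent versus controls | Test system: ABCG2 IgMXP3 and barcoded ABCB1 CCRF-Adr cell mix | Quantity: 3 million cells/mL in well | Schedule: 10 min at 25 °C | Control set: Nicardipine as high control, DMSO as low control | Reagent: JC-1 as fluorescent efflux pump substrate | Signal: Flow cytometry of retained JC-1 fluorescence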
Rad51 HR inh: blocks human Rad51 in homologous recombination; Q06609; hRad51 DNA strand exchange, fluorescence dequenching; inhibition, % at 10 µM; 200,000 compounds, 0.085% hits; AID 1385;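 active means inhibition above 40% at the single screening dose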;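 further: 0% = DMSO control wells and 100% = blanks with heterologous ssDNA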
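System: human Rad51 nucleoprotein filaments preassembled on unlabelled ssDNA. Reagent: labelled 47-mer dsDNA for strand exchange. Schedule: 30-min compound preincubation and 15-min exchange, both room temperature. Measured by: FRET fluorescence dequenching, excitation 485 nm, emission 520 nm. Read-out: Fluorescence-based percent inhibition, control- and blank-normalised. Benchmarks: plate controls and plate blanks.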
ABCB6 inh 2: inhibitors of human ABC transporter ABCB6; K562-ABCB6 porphyrin accumulation, flow cytometry, 1 h; stronger effect = lower value; fluorescence ratio to DMSO, % at 10 µM; Q9NP58; 360,000 compounds, 0.19% hits;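 active means fluorescence ratio to DMSO below 75%, the collection mean minus 3 SD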;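 further: signal is porphyrin accumulated inside mitochondria; 100% equals median channel fluorescence of DMSO control wells; lower ratio means ABCB6 inhibition with less porphyrin fluorescence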
ABCB1 block: human ABCB1 inhibition, ABCG2 as counter-screen | P08183 | CCRF-Adr cells, JC-1 efflux, flow cytometry | inhibition, % at 6.6 µM | 190,000 compounds, 0.067% hits | AID 1326; in the data active means inhibition above about 40%;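 further: 0% = vehicle and 100% = reference inhibitor; higher value means more JC-1 retained so stronger ABCB1 efflux block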
ABCB6 inh CP1: blocks the human ABCB6 transporter. shares compounds with ABCB6 inh 2. K562-ABCB6 porphyrin accumulation, flow cytometry, 1 h; stronger effect = lower value. ratio response (% of DMSO), % at 10 µM. 700 tested, under 10 active. AID 602430;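 active means repeat-averaged ratio response below 75% of DMSO, the collection mean minus 3 SD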;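 further: median porphyrin fluorescence at 575 nm with 488 nm excitation from mitochondria; lower ratio means less porphyrin signal so ABCB6 inhibition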
K562 vector FC: effect in K562 cells lacking ABCB6, counter-screen; shares compounds with ABCB6 inh 2; K562 empty-vector cells, flow cytometry fluorescence, 1 h; percent response (fluorescence), % at 100 µM; 25 tested, under 10 active;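 active means compounds whose half-maximal effective concentration is below 100 µM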
* marks the source's active call; other numbers are inactive results; i = inactive; nt = not tested or not shown.

SMILES | HSV replic up | p97 inhibitor | ABCG2 block | Rad51 HR inh | ABCB6 inh 2 | ABCB1 block | ABCB6 inh CP1 | others
CCOCCn1c(N2CCN(c3ccc(OC)cc3)CC2)nc2c1c(=O)[nH]c(=O)n2C | i | 5 | 15 | -2 | 72* | 1 | 99
COc1ccccc1CNC(=O)COC(=O)COc1ccccc1F | nt | nt | nt | nt | 74* | nt | 99
CC(C)=CCc1c(O)ccc(C(=O)Cc2ccccc2)c1O | i | -2 | 10 | 0 | 64* | 0 | 96
CCOc1ccc(NC(=O)c2sc3nc4n(c(=O)c3c2C)CCC4)cc1 | nt | nt | nt | nt | 94 | nt | 102
CN(CC(=O)Nc1cc(S(=O)(=O)N2CCCC2)ccc1Cl)Cc1nc2ccccc2c(=O)[nH]1 | nt | nt | nt | nt | 86 | nt | nt
CCOC(=O)[C@]12CCCC=C1N(Cc1ccco1)C(=O)[C@H](CC(=O)NCC1CCCCC1)C2 | nt | nt | nt | nt | 97 | nt | nt
CCc1nc2ccc(C(=O)N(C)Cc3ccccc3)cn2c1N(C)Cc1ccc(OC)cc1 | nt | nt | nt | nt | 94 | nt | nt
CCOc1ccc(C(=O)N[C@H](C(=O)Nc2ccc(OC)c(S(=O)(=O)N3CCOCC3)c2)C(C)C)cc1 | i | 0 | 7 | 7 | 73* | 9 | 99
N#CC1=C(N)C2=C(N3CCCCC3)CCCC2C1(C#N)C#N (centres undefined) | i | 3 | -1 | -4 | 96 | 0 | nt
CCCC(=O)Nc1ccc(C(N)=O)cc1 | i | 2 | 5 | 0 | 98 | 1 | nt
O=C(N/N=C/c1c[nH]c2ccccc12)c1cc(-c2ccccc2)n[nH]1 | i | 4 | -9 | 0 | 102 | -1 | nt
CC(C)c1ccc(CC(=O)N2CCC2(C)C(=O)NS(=O)(=O)c2cccc(OC(F)F)c2)cc1 (centres undefined) | nt | nt | nt | nt | 95 | nt | 97
COc1ccc(CCNC(=O)COC(=O)CSc2ccc([N+](=O)[O-])cc2)cc1OC | nt | nt | nt | nt | 99 | nt | nt
O=C(CCc1nnc2ccc(N3CCC4(CC3)OCCO4)nn12)N1CCCCC1 | nt | nt | nt | nt | 97 | nt | 96
Cn1nc(C(C)(C)C)cc1C(=O)N1CCCCC1c1cc(C(=O)N2CCOCC2)no1 (centres undefined) | nt | nt | nt | nt | 96 | nt | nt
CCOc1ccc(OCc2ccc(C(=O)N3N=C(C(F)F)CC3(O)C(F)F)o2)cc1 (centres undefined) | i | 3 | 4 | 0 | 66* | 0 | 98
Cc1ccc(NC(=O)c2sc3ncn(CC(=O)N4CCOCC4)c(=O)c3c2C)c(Br)c1 | nt | nt | nt | nt | 99 | nt | 97
Cc1cc([N+](=O)[O-])ccc1NC(=O)c1sc2ncn(CC(=O)N3CCOCC3)c(=O)c2c1C | nt | nt | nt | nt | 105 | nt | nt
CC(CNC(=O)c1ccc(C#N)cc1)NC(=O)c1ccc(C#N)cc1 (centres undefined) | nt | nt | nt | nt | 73* | nt | 101
CCCCCN(C(=O)CCC(=O)OCC(=O)c1ccc(CCC)cc1)c1c(N)n(CCCC)c(=O)[nH]c1=O | nt | nt | nt | nt | 73* | nt | 98
CCCCn1cnc2c(cnn2-c2ccc(Cl)cc2)c1=O | i | 4 | 0 | 11 | 62* | 0 | 97
CCOc1ccccc1C(=O)N[C@H](C(=O)Nc1ccc(OC)c(S(=O)(=O)N2CCOCC2)c1)C(C)C | i | 2 | 2 | -2 | 94 | 1 | nt
CC(C)c1ccc(CC(=O)N2CCC2(C)C(=O)NS(=O)(=O)c2ccc(F)cc2F)cc1 (centres undefined) | nt | nt | nt | nt | 99 | nt | 97
Cc1cc(C)cc(OCc2ccc(C(=O)N3N=C(C(F)F)CC3(O)C(F)F)o2)c1 (centres undefined) | nt | 1 | 23 | nt | 97 | 1 | 101
CC(=O)Nc1ccc2c(c1)OCO2 | i | 7 | 1 | 8 | 95 | 0 | nt
SMILES | HSV replic up | p97 inhibitor | ABCG2 block | Rad51 HR inh | ABCB6 inh 2 | ABCB1 block | ABCB6 inh CP1 | others
CC(O)c1cccc(NC2=CC(=O)CC(C)(C)C2)c1 (centres undefined) | i | 0 | 4 | -2 | 64* | 1 | 100
COc1ccc(NC(=O)c2cccc(-c3ccc(O)cc3)c2)cn1 | nt | nt | nt | nt | 109 | nt | nt
COc1ccc(CC(N)c2csc(NC(=O)c3cccc(OC(F)(F)F)c3)n2)cc1 (centres undefined) | nt | nt | nt | nt | 94 | nt | nt
CC(=O)c1cccc(-c2ccnc3c2CC(C(=O)Nc2ccc(F)c(Cl)c2)O3)c1 (centres undefined) | nt | nt | nt | nt | 94 | nt | 100
CC1(C(=O)NS(=O)(=O)c2ccc(Br)cc2)CCN1C(=O)c1cccc(F)c1 (centres undefined) | nt | nt | nt | nt | 96 | nt | nt
O=C1NN(c2ccccc2)C(=O)/C1=C/c1cccs1 | i | 8 | 20 | -11 | nt | 0 | nt
CC(=O)Nc1ccc(NC(=O)c2nc(S(=O)(=O)Cc3cccc(C)c3)ncc2Cl)cc1 | nt | nt | nt | nt | 67* | nt | nt | K562 vector FC=224
Cc1cccc(OCc2nnc(SCC(=O)NCc3ccc4c(c3)OCO4)o2)c1 | nt | nt | nt | nt | 111 | nt | nt
O=C1C=CC(=NN=C(c2ccccc2)c2ccccc2)C=C1 | nt | nt | nt | nt | 98 | nt | nt
CC(=O)Nc1cccc(-c2ccnc3c2CC(C(=O)Nc2cccnc2)O3)c1 (centres undefined) | nt | nt | nt | nt | 108 | nt | 99
Cn1c(CN2CCCC2)nc2cc(NS(=O)(=O)c3ccccc3)ccc21 | i | 5 | 14 | 0 | 99 | 1 | nt
NC(=S)Cc1nc2n(n1)Cc1ccccc1-2 | i | -4 | 0 | 5 | 70* | 0 | 99
CC1(C(=O)NS(=O)(=O)c2ccc(F)cc2F)CCN1C(=O)Cc1cccc2ccccc12 (centres undefined) | nt | nt | nt | nt | 97 | nt | 100
O=C1CC(c2ccccc2)CC(O)=C1C=NCc1ccccc1 (centres undefined) | i | -2 | 7 | 9 | 103 | 2 | nt
O=C(Cc1cccs1)N1CCC(c2nc3c(nnn3Cc3ccccc3Cl)c(=O)[nH]2)CC1 | i | -1 | 12 | 0 | 64* | 1 | 100
O=C1Cc2ccccc2C(=O)N1 | nt | nt | nt | nt | 105 | nt | nt
CC[C@H](C)[C@@H](CO)NC(=O)[C@H]1O[C@@H](n2ccc(N)nc2=O)[C@H](O)[C@@H]1O | nt | nt | nt | nt | 99 | nt | nt
CCOC(=O)c1ccc(S(=O)(=O)Nc2cc(C(C)(C)C)no2)cc1 | i | 0 | -2 | -5 | 66* | -1 | 99
COc1cc(NC(=O)c2sc3ncn(CC(=O)N4CCCCC4C)c(=O)c3c2C)cc(OC)c1OC (centres undefined) | nt | nt | nt | nt | 97 | nt | 101
CCc1ccc(C(O)c2ncc(-c3ccccc3C(F)(F)F)[nH]2)cc1 (centres undefined) | nt | nt | nt | nt | 95 | nt | nt
COc1ccc(CN2C[C@@H](CO)O[C@@H](n3cnc4c(NCc5ccco5)ncnc43)C2)cc1 | nt | nt | nt | nt | 101 | nt | nt
Cc1c(C(=O)Nc2ccccc2F)sc2nc3n(c(=O)c12)CCC3 | nt | nt | nt | nt | 98 | nt | 98
CC(C)[C@H](NC(=O)c1cccc(S(=O)(=O)N2CCOCC2)c1)C(=O)OCC(=O)Nc1cccc(Br)c1 | nt | nt | nt | nt | 98 | nt | nt
CN(c1ccccc1)S(=O)(=O)c1ccc(NC(=O)c2ccccc2)cc1 | i | 4 | -2 | -6 | 94 | 0 | nt
